One block for each molecule: values may come before it.
What was measured:
[1] = biological target: T1, Bombesin receptor subtype-3 (Rattus norvegicus, UniProt Q8K418); assay: Agonist activity at rat BRS3 expressed in HEK293AEQ cells after 10 mins by aequorin bioluminescence assay; type: functional, cell-based
T1 sequence (Q8K418 whole entry): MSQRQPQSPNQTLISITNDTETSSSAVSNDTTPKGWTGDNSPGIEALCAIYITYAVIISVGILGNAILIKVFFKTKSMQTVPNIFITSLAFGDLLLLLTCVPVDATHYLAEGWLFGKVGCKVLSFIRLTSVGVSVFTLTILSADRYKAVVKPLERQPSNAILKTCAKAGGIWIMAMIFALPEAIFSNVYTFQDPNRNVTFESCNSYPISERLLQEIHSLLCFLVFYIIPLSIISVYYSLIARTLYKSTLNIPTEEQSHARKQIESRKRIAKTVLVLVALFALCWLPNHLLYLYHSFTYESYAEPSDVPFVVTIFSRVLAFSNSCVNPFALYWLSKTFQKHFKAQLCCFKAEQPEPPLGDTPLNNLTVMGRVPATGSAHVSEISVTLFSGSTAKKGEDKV

[2] = biological target: T2, Bombesin receptor subtype-3 (Homo sapiens, UniProt P32247); assay: Agonist activity at human BRS3 expressed in HEK293AEQ cells after 10 mins by aequorin bioluminescence assay; type: functional, cell-based
T2 sequence (P32247 whole entry): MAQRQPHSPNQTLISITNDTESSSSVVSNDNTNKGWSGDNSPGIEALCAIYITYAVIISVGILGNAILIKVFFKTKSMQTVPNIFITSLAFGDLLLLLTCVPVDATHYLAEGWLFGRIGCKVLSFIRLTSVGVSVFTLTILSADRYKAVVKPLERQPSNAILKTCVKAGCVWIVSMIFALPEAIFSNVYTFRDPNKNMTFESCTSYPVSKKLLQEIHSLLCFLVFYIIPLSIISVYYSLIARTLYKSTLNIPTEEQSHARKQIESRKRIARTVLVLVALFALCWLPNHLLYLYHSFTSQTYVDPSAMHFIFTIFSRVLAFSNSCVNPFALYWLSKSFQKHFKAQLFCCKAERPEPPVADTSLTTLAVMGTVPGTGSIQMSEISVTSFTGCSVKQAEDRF

[3] = biological target: T3, Bombesin receptor subtype-3 (Rattus norvegicus) (UniProt Q8K418); assay: Agonist activity at rat BRS3 expressed in HEK293AEQ cells after 10 mins by aequorin bioluminescence assay relative to dY-peptide; type: functional, cell-based; design: concentration or dose not given beside the values
T3 sequence (whole entry): T1 sequence (Q8K418 whole entry)

[4] = biological target: T4, Bombesin receptor subtype-3 (Homo sapiens) (UniProt P32247); assay: Agonist activity at human BRS3 expressed in HEK293AEQ cells after 10 mins by aequorin bioluminescence assay relative to dY-peptide; type: functional, cell-based
T4 sequence (whole entry): T2 sequence (P32247 whole entry)

Rattus norvegicus [5] = assay: Antiobesity activity in deit-induced obese rat model assessed as suppression of acute food intake at 10 mg/kg, iv relative to control; type: functional
How it was run: (§1)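 Acute food intake was measured and expressed as percent suppression versus vehicle-treated rats. Melanotan-II served as the positive control.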

[6] = Clearance in rat; type: ADME, organism-based; details: in vivo
[7] = Drug level in rat brain at 1 mg/kg, iv after 0.25 hrs; type: ADME, organism-based; design: dose 1 mg/kg, route intravenous; details: read-out: Drug uptake
How it was run: (§2)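 Rats received a single 1 mg/kg IV dose. Total drug concentration in brain and the brain/plasma ratio were measured at 0.25, 1 and 2 h post-dose.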

[8] = Drug level in rat brain at 1 mg/kg, iv after 2 hrs; type: ADME, organism-based; design: dose 1 mg/kg, route intravenous; details: read-out: Drug uptake; how it was run: as §2
Rattus norvegicus [9] = assay: Antiobesity activity in deit-induced obese rat model assessed as suppression of acute food intake at 0.3 mg/kg, iv relative to control; type: functional; how it was run: as §1
[10] = Ratio of drug level in brain to plasma in rat at 1 mg/kg, iv after 1 hr; type: ADME, organism-based; design: dose 1 mg/kg, route intravenous; details: brain and plasma, read-out: BPR; how it was run: as §2
[11] = Ratio of drug level in brain to plasma in rat at 1 mg/kg, iv after 0.25 hr; type: ADME, organism-based; design: dose 1 mg/kg, route intravenous; details: brain and plasma, read-out: BPR; how it was run: as §2
[12] = Half life in rat; type: ADME, organism-based; details: in vivo
[13] = Bioavailability in rat; type: ADME, organism-based; details: in vivo
[14] = Drug level in rat brain at 1 mg/kg, iv after 1 hr; type: ADME, organism-based; design: dose 1 mg/kg, route intravenous; details: read-out: Drug uptake; how it was run: as §2
[15] = Ratio of drug level in brain to plasma in rat at 1 mg/kg, iv after 2 hrs; type: ADME, organism-based; design: dose 1 mg/kg, route intravenous; details: brain and plasma, read-out: BPR; how it was run: as §2

SMILES: CC1CCN(c2nc3[nH]nc(N)c3c3c2CN(Cc2ccccc2)CC3)CC1
EC50 [1]: 0.854 µM
EC50 [2]: 10 µM
Activity [3]: 96%
Activity [4]: 6.8%

SMILES: Nc1n[nH]c2nc(N3CCCCC3)c3c(c12)CCN(CCc1ccccc1)C3
EC50 [1]: 7.91 µM
EC50 [2]: 10 µM
Activity [3]: 51%
Activity [4]: 3.3%

SMILES: Nc1n[nH]c2nc(N3CCC(F)CC3)c3c(c12)CCN(Cc1ccccc1)C3
EC50 [1]: 0.481 µM
EC50 [2]: 10 µM
Activity [3]: 96%
Activity [4]: 10%

SMILES: CC(C)Nc1nc2[nH]nc(N)c2c2c1CN(Cc1ccccc1)CC2
EC50 [1]: 7.65 µM
EC50 [2]: 10 µM
Activity [3]: 55%
Activity [4]: 1.8%

SMILES: Nc1n[nH]c2nc(N3CCCCC3)c3c(c12)CCN(Cc1ccccc1Cl)C3
EC50 [1]: 0.342 µM
EC50 [2]: 5.57 µM
Activity [3]: 121%
Activity [4]: 67%

SMILES: COc1ccc(CN2CCc3c(c(N4CCCCC4)nc4[nH]nc(N)c34)C2)cc1
EC50 [1]: 10 µM
EC50 [2]: 10 µM
Activity [3]: 8%
Activity [4]: 0.55%

SMILES: Nc1n[nH]c2nc(N3CCCCC3)c3c(c12)CCN(Cc1cccc(C(F)(F)F)c1)C3
EC50 [1]: 10 µM
EC50 [2]: 10 µM
Activity [3]: 38%
Activity [4]: 0.3%

SMILES: CC(=O)n1nc(N)c2c3c(c(N4CCCCC4)nc21)CN(Cc1ccccc1)CC3
EC50 [1]: 0.759 µM
EC50 [2]: 10 µM
Activity [3]: 108%
Activity [4]: 20%

SMILES: CC(C)(C)CN1CCc2c(c(N3CCCCC3)nc3[nH]nc(N)c23)C1
EC50 [1]: 1.06 µM
EC50 [2]: 10 µM
Activity [3]: 91%
Activity [4]: 22%

SMILES: Cn1nc(N)c2c3c(c(N4CCCCC4)nc21)CN(Cc1ccccc1)CC3
EC50 [1]: 6.06 µM
EC50 [2]: 10 µM
Activity [3]: 73%
Activity [4]: 7.6%

SMILES: CN(C)c1nc2[nH]nc(N)c2c2c1CN(Cc1ccccc1)CC2
EC50 [1]: 8.95 µM
EC50 [2]: 10 µM
Activity [3]: 59%
Activity [4]: 0.9%

SMILES: Nc1n[nH]c2nc(Nc3ccccc3)c3c(c12)CCN(Cc1ccccc1)C3
EC50 [1]: 10 µM
EC50 [2]: 10 µM
Activity [3]: 60%
Activity [4]: 1.5%

SMILES: Nc1n[nH]c2nc(N3CCCCC3)c3c(c12)CCNC3
EC50 [1]: > 10 µM
EC50 [2]: > 10 µM
Activity [3]: 15%
Activity [4]: 0.3%

SMILES: Nc1n[nH]c2nc(N3CCNCC3)c3c(c12)CCN(Cc1ccccc1)C3
EC50 [1]: 10 µM
EC50 [2]: 10 µM
Activity [3]: 31%
Activity [4]: 0.1%

SMILES: Nc1n[nH]c2nc(N3CCCCC3)c3c(c12)CCN(CC1CCCCC1)C3
EC50 [1]: 10 µM
EC50 [2]: 10 µM
Activity [3]: 49%
Activity [4]: 12%

SMILES: Nc1n[nH]c2nc(N3CCCCC3)c3c(c12)CCN(Cc1ccc2c(c1)OCO2)C3
EC50 [1]: 0.402 µM
EC50 [2]: 10 µM
Activity [3]: 94%
Activity [4]: 1.6%

SMILES: CN1CCN(c2nc3[nH]nc(N)c3c3c2CN(Cc2ccccc2)CC3)CC1
EC50 [1]: 10 µM
EC50 [2]: 10 µM
Activity [3]: 21%
Activity [4]: 0.2%

SMILES: Nc1n[nH]c2nc(N3CCCCC3)c3c(c12)CCN(Cc1ccc(F)cc1)C3
EC50 [1]: 3.86 µM
EC50 [2]: 10 µM
Activity [3]: 64%
Activity [4]: 1.7%

SMILES: Nc1n[nH]c2nc(NC3CCCCC3)c3c(c12)CCN(Cc1ccccc1)C3
EC50 [1]: 10 µM
EC50 [2]: 10 µM
Activity [3]: 50%
Activity [4]: 1%

SMILES: Nc1n[nH]c2nc(N3CCCCCCC3)c3c(c12)CCN(Cc1ccccc1)C3
EC50 [1]: 10 µM
EC50 [2]: 10 µM
Activity [3]: 51%
Activity [4]: 3.7%

SMILES: Nc1n[nH]c2nc(N3CCCCC3)c3c(c12)CCN(Cc1ccccn1)C3
EC50 [1]: 0.346 µM
EC50 [2]: 6.78 µM
Activity [3]: 94%
Activity [4]: 46%

SMILES: Nc1n[nH]c2nc(N3CCOCC3)c3c(c12)CCN(Cc1ccccc1)C3
EC50 [1]: 3.56 µM
EC50 [2]: 10 µM
Activity [3]: 82%
Activity [4]: 1.3%

SMILES: Nc1n[nH]c2nc(N3CCCCC3)c3c(c12)CCN(C(=O)c1ccc(F)cc1)C3
EC50 [1]: > 10 µM
EC50 [2]: > 10 µM

SMILES: CC(C)CN1CCc2c(c(N3CCCCC3)nc3[nH]nc(N)c23)C1
EC50 [1]: 10 µM
EC50 [2]: 10 µM
Activity [3]: 61%
Activity [4]: 10%

Continued, in another order:

EC50 [1]: 0.099 µM
EC50 [2]: 4.76 µM
Activity [3]: 102%
Activity [4]: 37%
SMILES: CC(C)C(=O)Nc1n[nH]c2nc(N3CCCCC3)c3c(c12)CCN(Cc1ccccc1)C3

EC50 [1]: 1.44 µM
EC50 [2]: 10 µM
Activity [3]: 100%
Activity [4]: 9%
SMILES: Nc1n[nH]c2nc(N3CCCCCC3)c3c(c12)CCN(Cc1ccccc1)C3

EC50 [1]: 0.129 µM
EC50 [2]: 3.16 µM
Activity [3]: 94%
Activity [4]: 31%
SMILES: CC(=O)Nc1n[nH]c2nc(N3CCCCC3)c3c(c12)CCN(Cc1ccccc1)C3

EC50 [1]: 0.965 µM
EC50 [2]: 10 µM
Activity [3]: 99%
Activity [4]: 12%
SMILES: Nc1n[nH]c2nc(N3CCCC3)c3c(c12)CCN(Cc1ccccc1)C3

EC50 [1]: 0.413 µM
EC50 [2]: 0.704 µM
Activity [3]: 99%
Activity [4]: 61%
SMILES: O=C(Nc1n[nH]c2nc(N3CCCCC3)c3c(c12)CCN(Cc1ccccc1)C3)C1CCCC1

EC50 [1]: 0.68 µM
EC50 [2]: 4.15 µM
Activity [3]: 94%
Activity [4]: 29%
SMILES: CC(C)(C)CNc1n[nH]c2nc(N3CCCCC3)c3c(c12)CCN(Cc1ccccc1)C3

EC50 [1]: 0.212 µM
EC50 [2]: 0.543 µM
Activity [3]: 96%
Activity [4]: 78%
SMILES: CCC(C)(C)C(=O)Nc1n[nH]c2nc(N3CCCCC3)c3c(c12)CCN(Cc1ccccc1)C3

EC50 [1]: 0.063 µM
EC50 [2]: 1.54 µM
Activity [3]: 105%
Activity [4]: 37%
SMILES: CC(C)(C)C(=O)Nc1n[nH]c2nc(N3CCCCC3)c3c(c12)CCN(Cc1ccccc1)C3

EC50 [1]: 0.471 µM
EC50 [2]: 10 µM
Activity [3]: 105%
Activity [4]: 53%
SMILES: CCNc1n[nH]c2nc(N3CCCCC3)c3c(c12)CCN(Cc1ccccc1)C3

EC50 [1]: 0.38 µM
EC50 [2]: 4.52 µM
clearance [6]: 2.7 L/h/kg
concentration at 0.25 h [7]: 1.21 µM
concentration at 2 h [8]: 0.14 µM
Activity [3]: 105%
Activity [4]: 60%
Kp at 1 h [10]: 3.2
Kp at 0.25 h [11]: 4.4
half-life [12]: 43.8 min
bioavailability [13]: 5.7%
concentration at 1 h [14]: 0.39 µM
Kp at 2 h [15]: 3.4
SMILES: Nc1n[nH]c2nc(N3CCCCC3)c3c(c12)CCN(Cc1ccccc1)C3
Activity (Rattus norvegicus [5]): 31.6%
Activity (Rattus norvegicus [9]): 43.6%

EC50 [1]: 0.123 µM
EC50 [2]: 3.47 µM
Activity [3]: 103%
Activity [4]: 19%
SMILES: CCC(=O)Nc1n[nH]c2nc(N3CCCCC3)c3c(c12)CCN(Cc1ccccc1)C3

EC50 [1]: 0.433 µM
EC50 [2]: 1.23 µM
Activity [3]: 93%
Activity [4]: 52%
SMILES: CC(C)(C)CC(=O)Nc1n[nH]c2nc(N3CCCCC3)c3c(c12)CCN(Cc1ccccc1)C3

From ChEMBL document CHEMBL1157936, “Synthesis of 7-benzyl-5-(piperidin-1-yl)-6,7,8,9-tetrahydro-3H-pyrazolo[3,4-c][2,7]naphthyridin-1-ylamine and its analogs as bombesin receptor subtype-3 agonists” (Bioorg Med Chem Lett, 2010)
